Experimental data published in ChEMBL document CHEMBL3822356, “Urotensin II((4-11)) Azasulfuryl Peptides: Synthesis and Biological Activity” (J Med Chem, 2016).
pIC50: −log10 of the molar value. Calls of active or inactive are those of the source. The rule behind the calls is not given here. Where a SMILES comes first, the peptide text is derived from it.

Key:
[1] = target: T1, Urotensin-2 receptor (Homo sapiens) (UniProt Q9UKP6); experiment: Displacement of [125I]-hU2 from human UT2 receptor expressed in CHO cells at 10^-5 M after 90 mins by gamma counter assay; assay type: cell-based
T1 sequence (whole entry): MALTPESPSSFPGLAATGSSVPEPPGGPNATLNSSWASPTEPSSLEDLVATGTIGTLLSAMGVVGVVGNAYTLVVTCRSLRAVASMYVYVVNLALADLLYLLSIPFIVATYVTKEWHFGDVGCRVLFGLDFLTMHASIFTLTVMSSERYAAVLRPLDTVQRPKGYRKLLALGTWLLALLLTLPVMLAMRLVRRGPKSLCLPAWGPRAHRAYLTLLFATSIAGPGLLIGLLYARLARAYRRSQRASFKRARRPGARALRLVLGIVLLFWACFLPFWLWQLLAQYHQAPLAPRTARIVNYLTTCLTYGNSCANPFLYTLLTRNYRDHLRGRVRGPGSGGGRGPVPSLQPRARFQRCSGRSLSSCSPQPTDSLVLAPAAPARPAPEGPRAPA

Urotensin-2 receptor = target: T2, Urotensin-2 receptor (Homo sapiens, UniProt Q9UKP6); experiment: Displacement of [125I]-hU2 from human UT2 receptor expressed in CHO cells after 90 mins by gamma counter assay; assay type: cell-based
T2 sequence (Q9UKP6 whole entry): T1 sequence (whole entry)
Method in brief: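 CHO cells overexpressing human UT receptor incubated with test peptide. Displacement of 125I-hUII from UT measured. At least three independent experiments, each determination in triplicate; mean ± S.E.M.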

[2] = target: T3, Urotensin-2 receptor (Rattus norvegicus) (UniProt P49684); experiment: Antagonist activity at UT2 receptor in Sprague-Dawley rat thoracic aorta ring assessed as Emax for URP-induced aortic contractions at 10^-5M relative to KCl; assay type: tissue-based
T3 sequence (whole entry): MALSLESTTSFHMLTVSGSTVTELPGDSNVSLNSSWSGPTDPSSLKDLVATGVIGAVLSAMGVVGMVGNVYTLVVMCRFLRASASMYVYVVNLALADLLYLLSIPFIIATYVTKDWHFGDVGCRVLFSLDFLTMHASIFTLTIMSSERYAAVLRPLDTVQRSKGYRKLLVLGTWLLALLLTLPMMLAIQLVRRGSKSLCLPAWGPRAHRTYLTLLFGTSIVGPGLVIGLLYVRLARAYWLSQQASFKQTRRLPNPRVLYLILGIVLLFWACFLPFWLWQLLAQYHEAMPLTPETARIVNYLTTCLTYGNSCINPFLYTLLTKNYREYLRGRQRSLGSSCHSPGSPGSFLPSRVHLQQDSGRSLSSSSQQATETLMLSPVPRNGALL
Method in brief: (§1)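 Rat aortic rings pre-exposed to test peptide at 10^-5 M, then given cumulative increasing concentrations (10^-11 to 10^-6 M) of hUII or URP. Contraction measured to give pEC50 and Emax, expressed relative to KCl-induced contraction. Mean ± SEM; unpaired Student's t test against hUII or URP alone.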

[3] = target: T3, Urotensin-2 receptor (Rattus norvegicus); experiment: Antagonist activity at UT2 receptor in Sprague-Dawley rat thoracic aorta ring assessed as Emax for hU2-induced aortic contractions at 10^-5M relative to KCl; assay type: tissue-based; method in brief: as §1
[4] = target: T3, Urotensin-2 receptor (Rattus norvegicus); experiment: Partial agonist activity at UT2 receptor in Sprague-Dawley rat thoracic aorta ring assessed as induction of aortic contractions at 10 to 100 uM relative to KCl; assay type: tissue-based
Method in brief: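 Peptides applied alone to rat aortic rings to test for induced contraction. Response expressed as percent of KCl-induced contraction.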

SMILES	inhibition [1] [%]	pIC50 (Urotensin-2 receptor)	Emax [2] [%]	Emax [3] [%]	Efficacy [4] [%]	Activity [4]
CC(C)[C@H](NC(=O)[C@@H]1CSSC[C@H](NC(=O)[C@@H](N)CC(=O)O)C(=O)N[C@@H](Cc2ccccc2)C(=O)NN(Cc2ccccc2)S(=O)(=O)N[C@@H](CCCCN)C(=O)N[C@@H](Cc2ccc(O)cc2)C(=O)N1)C(=O)O (HELM PEPTIDE1{D.C.F.[NCCCC[C@H](NS(=O)(=O)N(Cc1ccccc1)N[*:1])C(=O)[*:2]].Y.C.V}$PEPTIDE1,PEPTIDE1,2:R3-6:R3$$$V2.0)	40	< 6.00	101	87	3	–
CC(C)[C@H](NC(=O)[C@@H]1CSSC[C@H](NC(=O)[C@H](C)N)C(=O)N[C@@H](Cc2ccccc2)C(=O)N[C@@H](Cc2c[nH]c3ccccc23)C(=O)N[C@@H](CCCCN)C(=O)N[C@@H](Cc2ccc(O)cc2)C(=O)N1)C(=O)O	–	–	–	–	–	Active
CC(C)[C@H](NC(=O)[C@@H]1CSSC[C@H](NC(=O)[C@@H](N)CC(=O)O)C(=O)N[C@@H](Cc2ccccc2)C(=O)NN(Cc2ccc3ccccc3c2)S(=O)(=O)N[C@@H](CCCCN)C(=O)N[C@@H](Cc2ccc(O)cc2)C(=O)N1)C(=O)O	40	< 6.00	105	65	3	–
CC(C)[C@H](NC(=O)[C@@H]1CSSC[C@H](NC(=O)[C@@H](N)CC(=O)O)C(=O)N[C@@H](Cc2ccccc2)C(=O)NN(Cc2cccc3ccccc23)S(=O)(=O)N[C@@H](CCCCN)C(=O)N[C@@H](Cc2ccc(O)cc2)C(=O)N1)C(=O)O	40	< 6.00	38	29	3	–
CC(C)[C@H](NC(=O)[C@@H]1CSSC[C@H](NC(=O)[C@@H](N)CC(=O)O)C(=O)N[C@@H](Cc2ccccc2)C(=O)NN(Cc2ccc(-c3ccccc3)cc2)S(=O)(=O)N[C@@H](CCCCN)C(=O)N[C@@H](Cc2ccc(O)cc2)C(=O)N1)C(=O)O	40	< 6.00	69	51	3	–
CC(C)[C@H](NC(=O)[C@@H]1CSSC[C@H](NC(=O)[C@@H](N)CC(=O)O)C(=O)N[C@@H](Cc2ccccc2)C(=O)N[C@@H](Cc2c[nH]c3ccccc23)C(=O)NN(CCCCN)S(=O)(=O)N[C@@H](Cc2ccc(O)cc2)C(=O)N1)C(=O)O (HELM PEPTIDE1{D.C.F.W.[NCCCCN(N[*:1])S(=O)(=O)N[C@@H](Cc1ccc(O)cc1)C(=O)[*:2]].C.V}$PEPTIDE1,PEPTIDE1,2:R3-6:R3$$$V2.0)	40	< 6.00	110	83	–	inactive
CC(C)[C@H](NC(=O)[C@@H]1CSSC[C@H](NC(=O)[C@@H](N)CC(=O)O)C(=O)N[C@@H](Cc2ccccc2)C(=O)N[C@@H](Cc2c[nH]c3ccccc23)C(=O)NN(CCCCN(C)C)S(=O)(=O)N[C@@H](Cc2ccc(O)cc2)C(=O)N1)C(=O)O (HELM PEPTIDE1{D.C.F.W.[CN(C)CCCCN(N[*:1])S(=O)(=O)N[C@@H](Cc1ccc(O)cc1)C(=O)[*:2]].C.V}$PEPTIDE1,PEPTIDE1,2:R3-6:R3$$$V2.0)	40	< 6.00	110	83	–	inactive
CC(C)[C@H](NC(=O)[C@@H]1CSSC[C@H](NC(=O)[C@H](CC(=O)O)NC(=O)[C@@H]2CCCN2C(=O)[C@@H](NC(=O)[C@@H](N)CCC(=O)O)[C@@H](C)O)C(=O)N[C@@H](Cc2ccccc2)C(=O)N[C@@H](Cc2c[nH]c3ccccc23)C(=O)N[C@@H](CCCCN)C(=O)N[C@@H](Cc2ccc(O)cc2)C(=O)N1)C(=O)O	–	–	–	–	–	Active
